Measurements: ChEMBL document CHEMBL1142195, “A novel nonnucleoside analogue that inhibits human immunodeficiency virus type 1 isolates resistant to current nonnucleoside reverse transcriptase inhibitors” (Antimicrob Agents Chemother, 2007)
Active and inactive are the calls of the source. The rule behind the calls is not given here.

What was measured:
[1] = tested on: Human immunodeficiency virus 1; experiment: Antiviral activity against HIV1 isolate with RT 103N, 238N mutation relative to wild type; assay type: functional
Procedure, shortened: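 Mutant RT clones built in pNL4-3.Luc.R−E− reporter, VSV-G-pseudotyped, single-round infection of HeLa-JC53 cells (15,000/well, MOI 0.03) with 1:4 serial compound dilutions in DMEM (phenol red-free), 2% FBS, 0.2% final DMSO; 48 h at 37°C, 5% CO2; luciferase chemiluminescence read-out. Fold change in EC50 relative to wild-type virus; mean of two tests.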

[2] = tested on: Human immunodeficiency virus 1; experiment: Antiviral activity against HIV1 isolate with RT 103N, 190A mutation relative to wild type; assay type: functional
[3] = Bioavailability in dog at 20 mg/kg, po; assay type: ADME, organism-based, Canis lupus familiaris; conditions: in vivo
Procedure, shortened: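 Dogs given 10 mg/kg i.v. or 20 mg/kg p.o., n = 3 per time point. Plasma sampled predose through 24 h. Bioavailability = (oral AUC0-∞/intravenous AUC0-∞) × 100.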

[4] = tested on: Human immunodeficiency virus 2; experiment: Inhibition of HIV2(NIH-Z) isolate; assay type: functional, organism-based
Procedure, shortened: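 HeLa-JC53-LTR-Luci cells (HIV-1 LTR-driven luciferase) infected with HIV-2 at MOI 0.03, with 1:4 serial compound dilutions (final DMSO 0.2%, 2% FBS medium). Incubated 48 h at 37°C in 5% CO2. Luciferase chemiluminescence read-out.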

[5] = tested on: Hepatitis B virus; experiment: Inhibition of hepatitis B virus replication; assay type: functional, organism-based
[6] = Plasma concentration in dog at 10 mg/kg, iv after 12 hrs; assay type: ADME, organism-based, Canis lupus familiaris; design: dose 10 mg/kg, route intravenous
[7] = Tmax in dog at 20 mg/kg, po; assay type: ADME, organism-based, Canis lupus familiaris; design: dose 20 mg/kg, route oral; conditions: in vivo
[8] = tested on: Human immunodeficiency virus 1; experiment: Antiviral activity against wild type HIV1 NL4-3 in Hela-JC53 cells in the presence of 30% human serum after 48 hrs; assay type: functional, organism-based; conditions: Human immunodeficiency virus 1, NL4-3, Hela-JC53, 48 h
Procedure, shortened: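 HeLa-JC53 cells (1.5 × 10^4) infected with VSV-G-pseudotyped NL4-3.Luci.R−E− reporter virus at MOI 0.03, with 1:4 serial compound dilutions. Heat-inactivated human serum added to final 0–50% on a basal 2% FBS medium. Incubated 48 h at 37°C in 5% CO2. Luciferase read-out; EC50 by nonlinear regression.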

[9] = tested on: Human immunodeficiency virus 1; experiment: Antiviral activity against HIV1 isolate with RT G190A mutation; assay type: functional, organism-based
Procedure, shortened: (§1)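 VSV-G-pseudotyped pNL4-3.Luc.R−E− molecular clones carrying the RT mutations, single-round infection of HeLa-JC53 cells (15,000/well) at MOI 0.03. Compounds serially diluted 1:4 in DMSO then in phenol red-free DMEM with 2% FBS, final DMSO 0.2%. Incubated 48 h at 37°C, 5% CO2. Luciferase read-out by chemiluminescence gives the EC50. Fold change is relative to wt virus, mean of two tests.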

[10] = tested on: Human immunodeficiency virus 1; experiment: Antiviral activity against HIV1 isolate with RT T369I mutation in Hela-JC-53 cells; assay type: functional
[11] = tested on: Human immunodeficiency virus 1; experiment: Antiviral activity against HIV1 isolate with RT K103N-Y181C mutation; assay type: functional, organism-based; procedure, shortened: as §1

SMILES | Fold change [1] | Fold change [2] | bioavailability [3] | Activity [4] | Activity [5] | concentration at 12 h [6] | Tmax [7] | EC50 [8] | EC50 [9] | Fold change [10] | EC50 [11]
Cc1ccnc2c1NC(=O)c1cccnc1N2C1CC1 [NEVIRAPINE] | >100 | >100 |  |  |  |  |  |  |  |  | 
NS(=O)(=O)c1ccc(NC(=O)CSc2nnc(Br)n2-c2ccc(C3CC3)c3ccccc23)c(Cl)c1 |  |  | 47.1% | inactive | inactive | 283 ng/mL | 5.3 h | 8.6 nM | 0.19 nM | 1.3 | 0.23 nM
